In ChEMBL document CHEMBL2021915, “Synthesis, characterization and biological activity of hydroxyl-bisphosphonic analogs of bile acids” (Eur J Med Chem, 2012):
Active and inactive are the calls of the source. The calls are words filed in the database; no cut-off is given here.

Key:
PBMC [1] = test: Inhibition of osteoclastogenesis in human osteoclasts obtained from PBMC assessed as formation of TRAPC positive multinucleated cells at 10^-5 M after 7 days; type: functional, cell-based
Method in brief: (§1)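 Human PBMC from buffy coats (Ficoll), adherent monocytes at 3 × 10^6 cells/cm2 differentiated in DMEM/10% FBS with 25% SH-SY5Y conditioned supernatant, compound (10^-5, 10^-7, 10^-9 M) added with differentiation medium for 7 days. TRACP-positive multinucleated cells counted after fixation and TRACP staining; untreated differentiated cultures = 100%. Duplicates; 4 cultures from two donors.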

Osteoclast = test: Induction of apoptosis in human multinucleated osteoclasts obtained from PBMC assessed as formation of apoptotic nuclear bodies at 10^-5 M after 7 days by Hoechst 33258 staining; type: functional, cell-based
Method in brief: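 PBMC-derived osteoclasts (7 days in SH-SY5Y-conditioned differentiation medium) then exposed to compound (10^-5, 10^-7, 10^-9 M) for a further 7 days. Fixed, stained with phalloidin-TRITC (F-actin rings) and Hoechst 33258; multinucleated cells with apoptotic nuclear bodies counted over whole well at 40×, as % of multinucleated TRACP-positive cells. 4 cultures, two donors.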

[2] = Solubility of the compound in L929 cell culture medium; type: physicochemical
Hydroxyapatite [3] = test: Binding affinity to hydroxyapatite assessed as unadsorbed compound level at 40 mg after 3 hrs using 2.5 mg/ml of hydroxyapatite by NMR analysis relative to control
Method in brief: (§2)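 Compound (about 40 mg) dissolved in 10 mL bidistilled water, pH adjusted to 7.4, stirred at 25 °C in a capped vial with hydroxyapatite; remaining unadsorbed compound in solution followed over time by NMR signal relative to starting signal.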

Hydroxyapatite [4] = test: Binding affinity to hydroxyapatite assessed as unadsorbed compound level at 40 mg after 24 hrs using 2.5 mg/ml of hydroxyapatite by NMR analysis relative to control; method in brief: as §2
Hydroxyapatite [5] = test: Binding affinity to hydroxyapatite assessed as unadsorbed compound level at 40 mg after 48 hrs using 5 mg/ml of hydroxyapatite by NMR analysis relative to control; method in brief: as §2
Hydroxyapatite [6] = test: Binding affinity to hydroxyapatite assessed as unadsorbed compound level at 40 mg after 72 hrs using 7.5 mg/ml of hydroxyapatite by NMR analysis relative to control; method in brief: as §2
Hydroxyapatite [7] = test: Binding affinity to hydroxyapatite assessed as unadsorbed compound level at 40 mg after 96 hrs using 10 mg/ml of hydroxyapatite by NMR analysis relative to control; method in brief: as §2
PBMC [8] = test: Inhibition of osteoclastogenesis in human osteoclasts obtained from PBMC assessed as formation of TRAPC positive multinucleated cells at 10^-5 to 10^-9 M after 7 days; type: functional, cell-based; method in brief: as §1
[9] = Distribution coefficient, log D of the compound at pH 7.4; type: physicochemical; details: octanol/water
Method in brief: (§3)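 Log D values were obtained by calculation, not by experimental partitioning.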

[10] = Distribution coefficient, log D of the compound at pH 1.5; type: physicochemical; details: octanol/water; method in brief: as §3
L929 [11] = test: Cytotoxicity against mouse L929 cells assessed as cell viability after 72 hrs by neutral-red uptake assay; type: cell-based; details: l929, 72 h
Method in brief: (§4)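 L929 mouse fibroblasts in MEM/10% FCS, 0.8 × 10^3 cells/well, adhered 24 h, then exposed to serial dilutions (10^-4 to 10^-10 M; 10^-2 M PBS pH 7.4 stocks) for 72 h. Neutral red 2 h at 37 °C, extracted with ethanol/acetic acid, OD 540 nm, blank-subtracted; ratio to medium-only control. Triplicate wells, 9 experiments.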

L929 [12] = test: Cytotoxicity against mouse L929 cells assessed as cell viability at 10^-4 to 10^-5 M after 72 hrs by neutral-red uptake assay relative to neridronate; type: cell-based; details: l929, 72 h; method in brief: as §4
Hydroxyapatite [13] = test: Binding affinity to hydroxyapatite assessed as unadsorbed compound level at 20 mg after 3 hrs using 2.5 mg/ml of hydroxyapatite by NMR analysis relative to control
Method in brief: (§5)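 Bisphosphonate salt dissolved in bidistilled water, pH adjusted to 7.4, and magnetically stirred at 25 °C for the hydroxyapatite adsorption test.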

Hydroxyapatite [14] = test: Binding affinity to hydroxyapatite assessed as unadsorbed compound level at 20 mg after 24 hrs using 2.5 mg/ml of hydroxyapatite by NMR analysis relative to control; method in brief: as §5
Hydroxyapatite [15] = test: Binding affinity to hydroxyapatite assessed as unadsorbed compound level at 20 mg after 48 hrs using 5 mg/ml of hydroxyapatite by NMR analysis relative to control; method in brief: as §5
Hydroxyapatite [16] = test: Binding affinity to hydroxyapatite assessed as unadsorbed compound level at 20 mg after 72 hrs using 7.5 mg/ml of hydroxyapatite by NMR analysis relative to control; method in brief: as §5
Hydroxyapatite [17] = test: Binding affinity to hydroxyapatite assessed as unadsorbed compound level at 20 mg after 96 hrs using 10 mg/ml of hydroxyapatite by NMR analysis relative to control; method in brief: as §5

In the case of `C[C@H](CCC(=O)O)[C@H]1CC[C@H]2[C@@H]3[C@H](O)C[C@@H]4C[C@H](O)CC[C@]4(C)[C@H]3CC[C@]12C`, the inhibition (PBMC [1]) is reported as “Active” and the Activity (Osteoclast) is reported as “Active”.

In the case of `C[C@H](CCC(O)(P(=O)([O-])O)P(=O)([O-])O)[C@H]1CC[C@H]2[C@@H]3[C@H](O)C[C@@H]4C[C@H](O)CC[C@]4(C)[C@H]3C[C@H](O)[C@]12C.[Na+].[Na+]`, the solubility [2] is reported as “Insoluble”.

Work on `C[C@H](CCC(O)(P(=O)(O)O)P(=O)(O)O)[C@H]1CC[C@H]2[C@@H]3[C@H](O)C[C@@H]4C[C@H](O)CC[C@]4(C)[C@H]3CC[C@]12C` [listing 1 of 2 here] yielded an Activity (Hydroxyapatite [3]) of 91%, an Activity (Hydroxyapatite [4]) of 64% and an Activity (Hydroxyapatite [5]) of 32%. For the same molecule, the Activity (Hydroxyapatite [6]) was 12%, the Activity (Hydroxyapatite [7]) was 3% and the inhibition (PBMC [8]) was “Active”. The Activity (Osteoclast) was “Active”.

For `C[C@H](CCC(O)(P(=O)(O)O)P(=O)(O)O)[C@H]1CC[C@H]2[C@@H]3[C@H](O)C[C@@H]4C[C@H](O)CC[C@]4(C)[C@H]3C[C@H](O)[C@]12C`, the logD [9] was -4.53 and the logD [10] was -0.76.

With `C[C@H](CCC(O)(P(=O)([O-])O)P(=O)([O-])O)[C@H]1CC[C@H]2[C@@H]3[C@H](O)C[C@@H]4C[C@H](O)CC[C@]4(C)[C@H]3CC[C@]12C.[Na+].[Na+]` the Activity (L929 [11]) was “Dose-dependent effect” and the Activity (L929 [12]) was “Non-toxic”.

Molecule `C[C@H](CCC(O)(P(=O)(O)O)P(=O)(O)O)[C@H]1CC[C@H]2[C@@H]3[C@@H](O)C[C@@H]4C[C@H](O)CC[C@]4(C)[C@H]3CC[C@]12C` has a logD ([9]; read-out: logD) of -3.34 and a logD [10] of 0.44.

In the case of `NCCCCCC(O)(P(=O)(O)O)P(=O)(O)O` [NERIDRONIC ACID], the Activity (Hydroxyapatite [13]) is reported as 98%, the Activity (Hydroxyapatite [14]) is reported as 96% and the Activity (Hydroxyapatite [15]) is reported as 85%. For the same molecule, the Activity (Hydroxyapatite [16]) was 82%, the Activity (Hydroxyapatite [17]) was 67% and the Activity (L929 [11]) was “Dose-dependent effect”. For the same molecule, the inhibition (PBMC [8]) was “Active” and the Activity (Osteoclast) was “Active”.

With `O=P(O)(O)C(Cl)(Cl)P(=O)(O)O` [CLODRONIC ACID] the Activity (Hydroxyapatite [13]) was 100%, the Activity (Hydroxyapatite [14]) was 100% and the Activity (Hydroxyapatite [15]) was 100%. For the same molecule, the Activity (Hydroxyapatite [16]) was 96%, the Activity (Hydroxyapatite [17]) was 93% and the logD [9] was -5.04. It also gave a logD [10] of -1.32.

In the case of `C[C@H](CCC(O)(P(=O)([O-])O)P(=O)([O-])O)[C@H]1CC[C@H]2[C@@H]3[C@@H](O)C[C@@H]4C[C@H](O)CC[C@]4(C)[C@H]3CC[C@]12C.[Na+].[Na+]`, the solubility [2] is reported as “Insoluble”.

With `C[C@H](CCC(O)(P(=O)(O)O)P(=O)(O)O)[C@H]1CC[C@H]2[C@@H]3[C@H](O)C[C@@H]4C[C@H](O)CC[C@]4(C)[C@H]3CC[C@]12C` [listing 2 of 2 here] the logD ([9]; read-out: logD) was -3.34 and the logD [10] was 0.44.
